Assay results from ChEMBL document CHEMBL2157877, “Synthesis and pharmacological evaluation of N-substituted 2-(2-oxo-2H-chromen-4-yloxy)propanamide as cyclooxygenase inhibitors” (Bioorg Med Chem Lett, 2012).

Target: T1, Prostaglandin G/H synthase 1 (Ovis aries, UniProt P05979)
T1 sequence (P05979 whole entry): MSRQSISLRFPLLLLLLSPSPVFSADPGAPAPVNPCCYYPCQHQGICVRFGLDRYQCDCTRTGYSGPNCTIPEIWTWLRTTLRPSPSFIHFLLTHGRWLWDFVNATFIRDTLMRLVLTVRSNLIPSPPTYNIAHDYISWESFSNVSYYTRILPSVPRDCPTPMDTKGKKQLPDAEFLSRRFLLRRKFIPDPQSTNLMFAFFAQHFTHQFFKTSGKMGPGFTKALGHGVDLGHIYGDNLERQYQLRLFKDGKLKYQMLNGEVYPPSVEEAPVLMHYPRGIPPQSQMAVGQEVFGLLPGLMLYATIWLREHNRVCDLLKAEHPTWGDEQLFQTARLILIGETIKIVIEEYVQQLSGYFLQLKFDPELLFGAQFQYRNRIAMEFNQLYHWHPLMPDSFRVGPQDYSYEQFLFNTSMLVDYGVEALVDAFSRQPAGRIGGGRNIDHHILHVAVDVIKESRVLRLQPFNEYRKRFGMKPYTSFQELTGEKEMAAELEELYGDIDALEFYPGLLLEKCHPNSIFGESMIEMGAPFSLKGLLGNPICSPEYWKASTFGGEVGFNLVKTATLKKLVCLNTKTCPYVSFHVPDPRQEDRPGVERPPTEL
Assay: Inhibition of ovine COX1 using arachidonic acid as substrate incubated for 1 min prior to substrate addition measured for 25 secs by TMPD-based chromogenic assay
Method in brief: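 COX-1 purified from ram seminal vesicles by chromatography. Reaction in Tris HCl buffer (100 mM, pH 8.0) with hematin, EDTA (3 mM) and enzyme, preincubated with test compound at 25 °C for 1 min. Started with arachidonic acid plus TMPD. Nonenzymatic oxidation subtracted before calculating percent inhibition.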

IC50 | Structure (SMILES)
5.03 µM | CC(Oc1cc(=O)oc2ccccc12)C(=O)N1CCOCC1 (racemic)
4.61 µM | Cc1c(Cl)cccc1NC(=O)C(C)Oc1cc(=O)oc2ccccc12 (racemic)
9.6 µM | CC(Oc1cc(=O)oc2ccccc12)C(=O)Nc1ccc(C(F)(F)F)cc1C#N (racemic)
9.64 µM | CC(Oc1cc(=O)oc2ccccc12)C(=O)Nc1ccncc1 (racemic)
3.33 µM | CC(Oc1cc(=O)oc2ccccc12)C(=O)NC12CC3CC(C)(CC(C)(C3)C1)C2 (mixture of isomers)
13.7 µM | CC(Oc1cc(=O)oc2ccccc12)C(=O)N1CCCC1 (racemic)
2.26 µM | COc1ccc(NC(=O)C(C)Oc2cc(=O)oc3ccccc23)cc1 (racemic)
2.98 µM | CC(Oc1cc(=O)oc2ccccc12)C(=O)Nc1cccc2c(=O)[nH]ccc12 (racemic)
4.6 µM | CC(Oc1cc(=O)oc2ccccc12)C(=O)Nc1ccc(N2CCOCC2=O)cc1 (racemic)
1.64 µM | CC(Oc1cc(=O)oc2ccccc12)C(=O)Nc1ccc(F)cc1F (racemic)
